Laboratory results as given in PMC10041147 (RSC Advances, 2023).

Assays:
[1] = biological target: T1, Pseudomonas aeruginosa lectin LecA (Pseudomonas aeruginosa, UniProt Q05097); assay: Electrochemical; settings: LecA sensor, n.b. = no binding; for K d from CV: cyclic voltammetry; for K d from DPV: differential pulse voltammetry
T1 sequence (Q05097 1-122): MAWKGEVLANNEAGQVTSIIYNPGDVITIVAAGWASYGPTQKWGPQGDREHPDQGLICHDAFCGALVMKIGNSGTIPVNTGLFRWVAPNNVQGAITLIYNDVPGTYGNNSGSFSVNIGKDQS
Method in brief: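 P. aeruginosa LecA (commercial, ≥70%) coupled at 10 μM for 1 h to an EDC/NHS-activated MUA/DTT layer on a gold nanoparticle–graphene screen-printed electrode, then blocked 30 min with 1% BSA. Sugars titrated in 10 mM PBS with 1 mM CaCl2 and 1 mM MnCl2. Read in 25 mM [Fe(CN)6]3−/4− with 0.2 M KCl at 25 °C. CV: −0.2 to 0.8 V, 0.05 V s−1. DPV: −0.2 to 0.5 V. Reduction-peak Δip fitted to a one-site model.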

LecA = settings: n.b. = no binding, no reference given; cited from earlier work
ConA = settings: read-out: Reported Kd; cited from earlier work

OC[C@H]1OC(O)[C@@H](O)[C@@H](O)[C@@H]1O (some centres unmarked) [mannose (3), mannose]
K d from CV [1]: n.b. | K d from DPV [1]: n.b. | Reported Kd (LecA): n.b. | Kd (ConA): 57 µM

mannan [mannan (4)]
K d from CV [1]: n.b. | K d from DPV [1]: n.b. | Reported Kd (LecA): n.b. | Kd (ConA): 3 µM
